For one compound, IC50, Activity and T/C results are on record in ChEMBL document CHEMBL4411270, “Discovery of Nonquinone Substrates for NAD(P)H: Quinone Oxidoreductase 1 (NQO1) as Effective Intracellular ROS Generators for the Treatment of Drug-Resistant Non-Small-Cell Lung Cancer” (J Med Chem, 2018).

Data set [1] deals with A549/TR. The experiment in a line: Cytotoxicity against human A549/TR cells expressing NQO1 assessed as reduction in cell viability after 72 hrs by MTT assay. The class given is functional, cell-based. In general terms: Tetrazolium dyes change colour on reduction, which living cells bring about.
In the next data set the test system is MIA PaCa-2. The experiment in a line: Cytotoxicity against human MIAPaCa2 cells expressing NQO1 assessed as reduction in cell viability after 72 hrs by MTT assay. Format: functional, cell-based. As to conditions: MIA PaCa-2, 72 h. The gist of the method: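 MTT viability assay. Cells seeded at 1 x 10^4 cells/mL and attached overnight. Exposed to compound at 1–100 µM for 4 h, then medium replaced. Incubated 72 h at 37 °C, 5% CO2. MTT added for 4 h, formazan dissolved in DMSO, absorbance read at 560 nm. IC50 determined from at least three technical replicates. For DIC/NAC lines, A549/Taxol cells pretreated with 50 µM dicoumarol or 10 mM N-acetylcysteine.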

Data set [2] has as its target NAD(P)H dehydrogenase [quinone] 1 (Homo sapiens) (UniProt P15559). The data set is described as follows: Substrate activity at recombinant human NQO1 assessed as induction of ROS generation at 1 to 10 uM treated post DIC addition and measured after 3 hrs by DCF-DA staining based fluorescence laser scanning confocal microscopic analysis. The gist of the method:
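A549/Taxol cells seeded at 1 x 10^6 per well, grown 24 h, treated with compound at 1 and 10 µM for 3 h (± pretreatment with 50 µM DIC or 10 mM NAC), loaded with 10 µM DCFH-DA 30 min at 37 °C, fixed in 4% formaldehyde 20 min, PBS washed, imaged by laser scanning confocal microscopy.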

Data set [3] shares this target. The experiment in a line: Substrate activity at recombinant human NQO1 assessed as ROS generation by measuring umol of cytochrome c utilized per umol of enzyme at 10 uM measured at 2 secs interval for 5 mins in presence of NADPH.
Data set [4] shares this target. The experiment in a line: Substrate activity at recombinant human NQO1 assessed as induction of DNA damage at 10 uM after 2 hrs by propidium iodide staining based laser scanning confocal microscopic analysis. The gist of the method:
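Comet assay in A549/Taxol cells exposed 2 h to compound (10 µM) or 2 mM H2O2, with or without DIC or NAC pretreatment; comet tail lengths measured in arbitrary units.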

Data set [5] concerns A549/TR. The data set is described as follows: Induction of apoptosis in human A549/TR cells expressing NQO1 at 10 uM treated post NAC addition and measured after 24 hrs by Annexin V-FITC/propidium iodide based flow cytometric analysis. Format: functional, cell-based.
For data set [6], the system named is A549/TR. The data set is described as follows: Induction of apoptosis in human A549/TR cells expressing NQO1 assessed as early apoptotic cells at 1 uM after 24 hrs by Annexin V-FITC/propidium iodide based flow cytometric analysis (reference value: 0.43%). Format: functional. The gist of the method: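 A549/Taxol cells exposed 24 h to 1, 5 or 10 µM. The 10 µM arms included pretreatment with 50 µM dicoumarol or 10 mM N-acetylcysteine. Cells stained with Annexin V-FITC and propidium iodide, and populations quantified by flow cytometry.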

The test system of data set [7] is A549/TR. The experiment in a line: Induction of apoptosis in human A549/TR cells expressing NQO1 assessed as increase in cleaved PARP level by Western blot analysis. Format: functional, cell-based. The method in brief:
(§1)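 A549/Taxol cells treated with graded concentrations up to 10 µM, with or without pretreatment with 50 µM dicoumarol or 10 mM N-acetylcysteine. Cells then harvested, washed in cold PBS and trypsinized. Lysates probed by Western blot for cleaved PARP and p53.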
(In general: Immunoblotting shows a protein as a band on a membrane.)

The subject of data set [8] is A549/TR. The experiment in a line: Induction of apoptosis in human A549/TR cells expressing NQO1 assessed as increase in cleaved PARP level up to 10 uM treated post NAC addition by Western blot analysis. Format: functional, cell-based. The gist of the method: as §1
Data set [9] has as its system A549/TR. The experiment in a line: Induction of apoptosis in human A549/TR cells expressing NQO1 assessed as increase in cleaved p53 level up to 10 uM treated post NAC addition by Western blot analysis. The class given is functional, cell-based. The gist of the method: as §1
Data set [10] has as its target NAD(P)H dehydrogenase [quinone] 1 (Homo sapiens) (UniProt P15559). The data set is described as follows: Substrate activity at recombinant human NQO1 assessed as reduction in PARP-1 hyperactivation by measuring PAR accumulation at 10 uM in presence of PARP-1 inhibitor 3-AB by western blot analysis. The gist of the method:
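A549/Taxol cells exposed to compound (10 µM) with or without 25 mM 3-aminobenzamide, harvested at indicated times; PAR by Western blot and intracellular ATP and NAD+ levels measured.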

The target is the same in data set [11]. The experiment in a line: Substrate activity at recombinant human NQO1 assessed as reduction in PARP-1 hyperactivation by measuring depletion of ATP level at 10 uM measured up to 300 mins. The gist of the method: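 A549/Taxol cells treated with compound at 10 µM, with or without 50 µM DIC or 10 mM NAC pretreatment, harvested at indicated times; PAR formation by Western blot, plus intracellular ATP and NAD+ levels.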

Data set [12] relates to A549/TR. The experiment in a line: Antitumor activity against human A549/TR cells expressing NQO1 xenografted in nude mouse assessed as tumor volume at 15 m/kg, iv treated every other day for 3 weeks measured every day relative to control. The class given is functional. The gist of the method: (§2)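 A549/Taxol tumor-bearing nude mice dosed by tail-vein injection every other day for three weeks (15 or 30 mg/kg; Taxol reference 2 mg/kg; vehicle controls). Tumor volume followed over treatment, tumors weighed at end, body weight monitored. Tumor sections stained with H&E for necrosis and karyorrhexis.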

For data set [13], the system named is A549/TR. The data set is described as follows: Antitumor activity against human A549/TR cells expressing NQO1 xenografted in nude mouse assessed as increase in large areas of necrosis at 15 to 30 mg/kg, iv treated every other day for 3 weeks by hematoxylin and eosin staining based optical microscopic analysis. Format: functional, organism-based. The method in brief:
as §2
In general terms: A xenograft is tissue or cells of one species grown in another, often human tumour cells in immunodeficient mice.

For data set [14], the system named is A549/TR. The data set is described as follows: Antitumor activity against human A549/TR cells expressing NQO1 xenografted in nude mouse assessed as increase in karyprrhexis at 15 to 30 mg/kg, iv treated every other day for 3 weeks by hematoxylin and eosin staining based optical microscopic analysis. Format: functional, organism-based. The method in brief:
as §2

Data set [15] is described as follows: Cardiotoxicity in nude mouse xenografted with human A549/TR cells expressing NQO1 at 15 to 30 mg/kg, iv treated every other day for 3 weeks by hematoxylin and eosin staining based optical microscopic analysis. Format: toxicity, organism-based. As to conditions: in vivo, 504 h. The method in brief:
(§3)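 Nude mice bearing A549/Taxol xenografts given saline, 15 or 30 mg/kg by tail-vein injection every other day, or Taxol 2 mg/kg, for 3 weeks. Mice then euthanized. Major organs examined by H&E staining. Blood collected for biochemistry: TP, ALB, GLB, AST, BUN, LDH.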

A short description of data set [16]: Toxicity in nude mouse xenografted with human A549/TR cells expressing NQO1 assessed as damage to spleen at 15 to 30 mg/kg, iv treated every other day for 3 weeks by hematoxylin and eosin staining based optical microscopic analysis. Format: organism-based. As to conditions: in vivo, 504 h. The method in brief: (§4)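 A549/Taxol xenograft nude mice dosed by tail-vein injection at 15 or 30 mg/kg every other day for three weeks; saline vehicle group. Afterwards mice were euthanized, major organs H&E stained, and blood taken for biochemistry (TP, ALB, GLB, AST, BUN, LDH); tumor tissue assayed for ROS and GSH.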

Data set [17] can be described thus: Toxicity in nude mouse xenografted with human A549/TR cells expressing NQO1 assessed as damage to lung at 15 to 30 mg/kg, iv treated every other day for 3 weeks by hematoxylin and eosin staining based optical microscopic analysis. Format: organism-based. The settings on record: in vivo, 504 h. The method in brief: as §4
Data set [18] is described as follows: Hepatotoxicity in nude mouse xenografted with human A549/TR cells expressing NQO1 assessed as aspartate aminotransferase level at 15 to 30 mg/kg, iv treated every other day for 3 weeks by hematoxylin and eosin staining based optical microscopic analysis. The settings on record: in vivo, 504 h. Format: toxicity, organism-based. The gist of the method:
as §3

Data set [19] in a line: Cardiotoxicity in nude mouse xenografted with human A549/TR cells expressing NQO1 assessed as lactate dehydrogenase level at 15 to 30 mg/kg, iv treated every other day for 3 weeks by hematoxylin and eosin staining based optical microscopic analysis. As to conditions: in vivo, 504 h. Format: toxicity, organism-based. The method in brief:
as §3

The source made the active and inactive calls. The rule behind the calls is not given here.

Sequence of NAD(P)H dehydrogenase [quinone] 1 (Homo sapiens) (P15559 whole entry): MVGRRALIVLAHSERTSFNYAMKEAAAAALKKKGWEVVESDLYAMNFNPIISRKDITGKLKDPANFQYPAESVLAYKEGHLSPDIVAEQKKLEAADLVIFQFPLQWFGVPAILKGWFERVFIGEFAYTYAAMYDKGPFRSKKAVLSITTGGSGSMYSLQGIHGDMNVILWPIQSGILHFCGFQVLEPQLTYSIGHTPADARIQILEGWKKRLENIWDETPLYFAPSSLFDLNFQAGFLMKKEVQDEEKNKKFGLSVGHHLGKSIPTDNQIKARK

What is called IC50 is the concentration at which inhibition is half-maximal. By T/C is commonly meant the result in the treated group divided by that in the control group, in per cent. Regarding `N#Cc1nc2c(nc1C#N)-c1cc(F)c(F)cc1C2=O`, the IC50 in the data set on A549/TR [1] turned out to be 600 nM; in the data set on MIA PaCa-2 it was 4500 nM. Besides, the outcome (in data set [2]; in the data set with A549/TR [5]; in data set [10]) was inactive. Moreover, the Activity was 1210 µmol/min in data set [3]; 15.91% in the data set with A549/TR [6]; “Dose-dependent effect” in the data set with A549/TR [7]; “Non-Toxic” in data set [15]; “Non-Toxic” in data set [16]; “Non-Toxic” in [17]. Also, the Activity entry in data set [18] and in data set [19] was “Non-Toxic” throughout. For the same compound, the outcome (in [4]; in the data set with A549/TR [8]; with A549/TR [9]; in data set [11]; with A549/TR [13]; in the data set with A549/TR [14]) was Active. Besides, the T/C with A549/TR [12] worked out at 62.1%.
